ChEMBL document CHEMBL4842312, “Phenoxazine nucleoside derivatives with a multiple activity against RNA and DNA viruses” (Eur J Med Chem, 2021)

Columns and labels:
Human alphaherpesvirus 3 [1] = test: Antiviral activity against Varicella zoster virus assessed as inhibition of viral replication; format: functional, organism-based
HEL = test: Cytotoxicity against human HEL cells assessed as reduction in cell viability measured after 3 days by beckman coulter counting method; format: cell-based; details: 72 h, time 3 day
Summary of the method: (§1)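 Cells were seeded at 5 × 10³/well, grown 24 h, then exposed to compound from 100 μM downward for 3 days at 37 °C. Cell number was counted with a Coulter counter.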

[2] = Selectivity index, ratio of CC50 for pig PEK cells to EC50 for Antiviral activity against Omsk hemorrhagic fever virus infected in pig PEK cells; format: toxicity, cell-based; details: read-out: Ratio CC50/EC50
Vero = test: Cytotoxicity in African green monkey Vero cells assessed as reduction in cell viability measured after 5 days by resazurin dye based assay; details: chlorocebus sabaeus, vero, 120 h; time 5 day
Summary of the method: (§2)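 Cells (about 10⁵/well, 5% FBS) were added to two-fold compound dilutions (eight concentrations from 100 μM; DMSO control) and held 5 days at 36.5 °C in CO2. Medium was then replaced with resazurin (25 μg/mL) for 4 h and stopped with SDS. Fluorescence was read at Ex 525 / Em 580–640 nm, with background wells without resazurin subtracted. Done in two replicates; CC50 calculated.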

[3] = Cytotoxicity in pig PEK cells assessed as reduction in cell viability measured after 5 days by resazurin dye based assay; set-up: species or system Sus scrofa, Kidney; details: 120 h, time 5 day; summary of the method: as §2
Human betaherpesvirus 5 [4] = test: Antiviral activity against Human cytomegalovirus AD169; format: functional, organism-based; details: Human betaherpesvirus 5, AD169
Summary of the method: (§3)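 Confluent HEL cultures received 100 CCID50 or 20 PFU of virus, with 2 h adsorption before inoculum removal. Cells were then incubated with compound from 100 μM downward. Cytopathicity or plaques were scored once untreated infected controls reached completion.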

[5] = test system: Respiratory syncytial virus; test: Antiviral activity against Respiratory syncytial virus assessed as reduction in virus-induced cytopathic effect by MTS assay; format: functional, organism-based; details: human respiratory syncytial virus
Human alphaherpesvirus 3 [6] = test: Antiviral activity against thymidine kinase deficient Varicella zoster virus; format: functional, organism-based; summary of the method: as §3
[7] = test system: Tick-borne encephalitis virus; test: Antiviral activity against Tick-borne encephalitis virus infected in pig PEK cells assessed as reduction in virus plaque formation preincubated with virus for 1 hr followed by cell infection and measured after 1 hr by crystal violet staining based assay; format: functional, organism-based
[8] = Selectivity index, ratio of CC50 for pig PEK cells to EC50 for Antiviral activity against Powassan virus infected in pig PEK cells; format: toxicity, cell-based; details: read-out: Ratio CC50/EC50
HEp-2 = test: Cytotoxicity in human Hep2 cells assessed as reduction in cell viability measured after 3 days by beckman coulter counting method; format: functional; details: HEp-2, 72 h, time 3 day
Summary of the method: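 Hep2 cells seeded at 5 × 10³ cells/well and allowed to grow 24 h, then exposed to compound dilutions starting at 100 μM for 3 days at 37 °C. Cell number measured by Coulter counter.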

[9] = Selectivity index, ratio of CC50 for African green monkey Vero cells to EC50 for Antiviral activity against Chikungunya virus infected in African green monkey Vero cells; format: toxicity; details: read-out: Ratio CC50/EC50
Powassan virus = test: Antiviral activity against Powassan virus infected in pig PEK cells assessed as reduction in virus plaque formation preincubated with virus for 1 hr followed by cell infection and measured after 1 hr by crystal violet staining based assay; format: functional, organism-based
[10] = Selectivity index, ratio of CC50 for pig PEK cells to EC50 for Antiviral activity against Tick-borne virus encephalitis infected in pig PEK cells; format: toxicity, cell-based; details: read-out: Ratio CC50/EC50
Human alphaherpesvirus 3 [11] = test: Antiviral activity against thymidine kinase positive Varicella zoster virus; format: functional, organism-based; summary of the method: as §3
[12] = test system: Omsk hemorrhagic fever virus; test: Antiviral activity against Omsk hemorrhagic fever virus infected in pig PEK cells assessed as reduction in virus plaque formation preincubated with virus for 1 hr followed by cell infection and measured after 1 hr by crystal violet staining based assay; format: functional, organism-based
Human betaherpesvirus 5 [13] = test: Antiviral activity against Human cytomegalovirus Davis; format: functional, organism-based; details: Human betaherpesvirus 5, Davis; summary of the method: as §3
Chikungunya virus = test: Antiviral activity against Chikungunya virus infected in African green monkey Vero cells assessed as reduction in virus plaque formation preincubated with virus for 1 hr followed by cell infection and measured after 1 hr by crystal violet staining based assay; format: functional, organism-based
MDCK = test: Cytotoxicity in dog MDCK cells assessed as reduction in cell viability measured after 3 days by beckman coulter counting method; format: cell-based, Canis lupus familiaris; details: mdck, 72 h, time 3 day; summary of the method: as §1
SARS-CoV-2 = test: Antiviral activity against SARS COV-2 infected in monkey vero cells assessed as reduction in virus-induced cytopathic effect preincubated with virus for 1 hr followed by cell infection and measured after 5 days by microscopic analysis; format: functional, organism-based; details: Severe acute respiratory syndrome coronavirus 2, Vero
Influenza A virus = test: Antiviral activity against Influenza A virus (H1N1) infected in MDCK cells assessed as reduction in cytopathic effect preincubated with cells for 1 hrs followed by viral addition and measured after 24 hrs by Reed-Muench method; format: functional, organism-based
Summary of the method: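 MDCK monolayers were pre-incubated 1 h at 37 °C with 3-fold compound dilutions (from 2 mg/mL DMSO stock), then infected at MOI 1 for 24 h. Supernatant yield was titrated by 10-fold dilutions on fresh MDCK for 72 h. Titre was read by hemagglutination with 1% chicken erythrocytes and calculated by Reed-Muench as TID50 per 100 μL.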

[14] = Selectivity index, ratio of CC50 for human HEL cells to EC50 for antiviral activity against thymidine kinase positive Varicella zoster virus; format: toxicity; details: read-out: Ratio CC50/EC50
[15] = Selectivity index, ratio of CC50 for human HEL cells to EC50 for antiviral activity against thymidine kinase deficient Varicella zoster virus; format: toxicity; details: read-out: Ratio CC50/EC50

Row | Structure (SMILES) | CC50 (HEL) [µM] | CC50 (Vero) [µM] | CC50 [3] [µM] | EC50 (Human betaherpesvirus 5 [4]) [µM] | EC50 [5] [µM] | EC50 (Human alphaherpesvirus 3 [6]) [µM] | EC50 [7] [µM] | selectivity ratio [8] | CC50 (HEp-2) [µM] | selectivity ratio [9] | EC50 (Powassan virus) [µM] | selectivity ratio [10] | EC50 (Human alphaherpesvirus 3 [11]) [µM] | EC50 (Human betaherpesvirus 5 [13]) [µM] | EC50 (Chikungunya virus) [µM] | CC50 (MDCK) [µM] | EC50 (SARS-CoV-2) [µM] | EC50 (Influenza A virus) [µM] | also measured
1 | Nc1nc2c(ncn2COCCO)c(=O)[nH]1 [ACYCLOVIR] | > 300 | – | – | – | – | – | – | – | – | – | – | – | – | – | – | – | – | – | EC50 (Human alphaherpesvirus 3 [1]): 0.009 µM
2 | CCCCCCCc1cc2cn([C@H]3C[C@H](O)[C@@H](CO)O3)c(=O)nc2o1 | – | – | – | – | – | – | – | – | – | – | – | – | – | – | – | – | – | – | EC50 (Human alphaherpesvirus 3 [1]): 0.027 µM
3 | CN1c2ccccc2Oc2cn(COCCO)c(=O)nc21 | > 100 | > 100 | > 100 | > 100 | > 100 | > 100 | 16 | > 7 | > 100 | > 6 | 13.5 | > 6 | > 100 | > 100 | 15 | > 100 | > 100 | 33 | selectivity ratio [2]: > 22; EC50 [12]: 4.5 µM
4 | Nc1ccn(C[C@@H](CO)OCP(=O)(O)O)c(=O)n1 [CIDOFOVIR] | > 300 | – | – | – | – | – | – | – | – | – | – | – | – | 0.61 | – | – | – | – | –
5 | Nc1onc(C(=O)OCC23CC4CC(CC(C4)C2)C3)c1CCc1ccccc1 | – | – | > 100 | – | – | – | 4 | – | – | – | 15 | – | – | – | – | – | – | – | EC50 [12]: 15 µM
6 | CCCCCCCCCOc1ccc2c(c1)N(C)c1nc(=O)n([C@H]3C[C@H](O)[C@@H](CO)O3)cc1O2 | > 100 | > 100 | > 100 | > 100 | > 100 | > 20 | 2.53 | > 42 | > 100 | > 15 | 2.4 | > 40 | > 20 | > 100 | 6.3 | > 100 | > 100 | 35 | –
7 | CCCCCCCCCOc1ccc2c(c1)Nc1nc(=O)n([C@H]3C[C@H](O)[C@@H](CO)O3)cc1O2 | > 100 | > 100 | > 100 | > 100 | > 100 | 14.2 | 5.3 | > 13 | > 100 | > 13 | 7.7 | > 18 | 0.2 | > 100 | 7.4 | > 100 | > 100 | > 40 | selectivity ratio [14]: > 500; selectivity ratio [15]: > 8
8 | COc1ccc(C(OCCOCn2cc3c(nc2=O)Nc2ccccc2O3)(c2ccccc2)c2ccc(OC)cc2)cc1 | > 100 | > 100 | > 100 | > 100 | > 100 | > 100 | 36 | > 5 | > 100 | – | 21 | > 2 | > 100 | > 100 | > 50 | > 100 | > 100 | 14 | selectivity ratio [2]: > 4; EC50 [12]: 21.4 µM
9 | COc1ccc(C(OC[C@H]2O[C@@H](n3cc4c(nc3=O)Nc3ccccc3O4)[C@H](OC)[C@@H]2O)(c2ccccc2)c2ccc(OC)cc2)cc1 | – | 26.5 | – | – | – | – | – | – | – | – | – | – | – | – | – | – | 12.4 | – | –
10 | CO[C@@H]1[C@H](O)[C@@H](CO)O[C@H]1n1cc2c(nc1=O)Nc1ccccc1O2 | – | > 100 | – | – | – | – | – | – | – | – | – | – | – | – | – | – | > 100 | – | –
11 | NCCOc1cccc2c1Nc1nc(=O)n([C@H]3C[C@H](O)[C@@H](CO)O3)cc1O2 | – | 1.81 | – | – | – | – | – | – | – | – | – | – | – | – | – | – | 1.12 | – | –
12 | Nc1nc(O)c2ncn(COC(CO)CO)c2n1 [GANCICLOVIR] | > 300 | – | – | 19 | – | – | – | – | – | – | – | – | – | 1.79 | – | – | – | – | –
13 | CCCCCCCCCCOc1ccc2c(c1)N(C)c1nc(=O)n([C@H]3C[C@H](O)[C@@H](CO)O3)cc1O2 | > 100 | 59 | 79 | > 20 | > 100 | 15.1 | 5.4 | – | > 100 | 83 | 0.45 | – | 10.7 | 20 | 0.71 | > 40 | > 100 | 23 | selectivity ratio [14]: > 11; selectivity ratio [15]: > 6
